Source: ChEMBL document CHEMBL4028907, “Semisynthesis and Biological Evaluation of Xanthone Amphiphilics as Selective, Highly Potent Antifungal Agents to Combat Fungal Resistance” (J Med Chem, 2017)
≈ marks a conversion by molar mass, not a printed value.

Columns and labels:
Candida albicans [1] = test: Antifungal activity against Candida albicans ATCC 10231 after 24 hrs by two fold serial dilution method; type: functional; conditions: ATCC 10231, 24 h
Outline: (§1)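 Candida grown on Sabouraud dextrose agar at 35 °C for 24 h, adjusted to ~5×10^3 CFU/mL. Two-fold dilutions from 100 to 0.78 μg/mL in Sabouraud dextrose broth, incubated at 35 °C for 24 h. MIC is the lowest concentration inhibiting growth by eye and by OD600. CLSI-based with minor modifications.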

Candida albicans [2] = test: Synergistic antifungal activity against drug resistant Candida albicans DF2672R after 24 hrs in presence of amphotericin B by checkerboard assay; type: functional
Outline: (§2)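 Checkerboard combination of each compound with a second antifungal, following a previously reported procedure. FIC = MIC of A in combination/MIC of A alone + MIC of B in combination/MIC of B alone.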

Candida albicans [3] = test: Synergistic antifungal activity against drug resistant Candida albicans DF2672R after 24 hrs in presence of itraconazole by checkerboard assay; type: functional; outline: as §2
Staphylococcus aureus [4] = test: Antibacterial activity against methicillin resistant Staphylococcus aureus DM21455 by two fold serial dilution method; type: functional
Outline: (§3)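 Broth microdilution per CLSI guidelines with minor modifications, run in Mueller−Hinton broth; MIC is the lowest concentration giving no visible growth.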

Candida albicans [5] = test: Antifungal activity against Candida albicans ATCC90028 after 24 hrs by two fold serial dilution method; type: functional; conditions: ATCC90028, 24 h; outline: as §1
Fusarium oxysporum [6] = test: Antifungal activity against Fusarium oxysporum MYA3461 after 48 hrs by two fold serial dilution method; type: functional; conditions: MYA3461, 48 h
Outline: (§4)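 Moulds grown on potato dextrose agar, 30 °C, 4 days; inoculum adjusted to about 5×10^3 CFU/mL. Two-fold serial dilutions in RPMI-1640 broth, 100 to 0.78 μg/mL final, mixed with equal volume of cell suspension; incubated 30 °C, 48 h. MIC = lowest concentration inhibiting growth, judged visually and by OD530.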

Fusarium oxysporum [7] = test: Antifungal activity against Fusarium oxysporum 64530 after 48 hrs by two fold serial dilution method; type: functional; conditions: Fusarium oxysporum, 64530, 48 h; outline: as §4
[8] = Selectivity index, ratio of HC50 for New Zealand white rabbit RBC to MIC for Candida albicans ATCC 10231
Fusarium solani [9] = test: Antifungal activity against Fusarium solani MYA3636 after 48 hrs by two fold serial dilution method; type: functional; conditions: MYA3636, 48 h; outline: as §4
Klebsiella pneumoniae = test: Antibacterial activity against Klebsiella pneumoniae DM4299 by two fold serial dilution method; type: functional
Outline: (§5)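 Broth microdilution (CLSI, minor modifications) in Sabouraud dextrose, Mueller−Hinton or RPMI 1640 broth; two-fold serial dilutions of compound from stock to final 100 to 0.78 μg/mL. MIC taken as lowest concentration giving no visible growth.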

[10] = Cytotoxicity against human corneal fibroblasts assessed as cell viability at 100 uM after 4 hrs by LDH assay relative to control; type: cell-based, Corneal fibroblast; conditions: read-out: Activity
Outline: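 LDH release assay on human corneal fibroblasts seeded at 10000 cells per well, exposed to a range of compound concentrations up to 100 μM. 1% Triton X-100 served as positive control and 0.5% DMSO as negative control; biological replicates.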

Aspergillus fumigatus [11] = test: Antifungal activity against Aspergillus fumigatus TCC 90906 after 48 hrs by two fold serial dilution method; type: functional; conditions: TCC 90906, 48 h; outline: as §4
Candida albicans [12] = test: Synergistic antifungal activity against drug resistant Candida albicans DF2672R after 24 hrs in presence of natamycin by checkerboard assay; type: functional; outline: as §2
[13] = Dissociation constant, pKa of compound; type: physicochemical
[14] = Selectivity index, ratio of IC50 for human corneal fibroblasts to MIC for drug resistant Candida albicans DF2672R
Lipid bilayer [15] = test: Induction of membrane permiablization in calcein loaded DOPC/DOPE/PI large unilamellar vesicles assessed as calcein leakage at 1:8 compound to lipid ratio after 1 to 2 hrs by […] fluorescence assay relative to control
Outline: (§6)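 LUVs (DOPC/DOPE/PI 2:1:1 with 15 wt % ergosterol, about 100 nm) made by film hydration and extrusion, loaded with 80 mM calcein in HEPES buffer pH 7.4. Free dye removed by G-50 column. Compound added in 0.5% DMF at 50 μM final phospholipid. Emission read at 520 nm (excitation 490 nm); leakage normalized to 1% Triton X-100.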

Candida albicans [16] = test: Synergistic antifungal activity against drug resistant Candida albicans DF2672R after 24 hrs in presence of posaconazole by checkerboard assay; type: functional; outline: as §2
Bacillus cereus = test: Antibacterial activity against Bacillus cereus ATCC11778 by two fold serial dilution method; type: functional; outline: as §5
Fusarium solani [17] = test: Antifungal activity against Fusarium solani 46492 after 48 hrs by two fold serial dilution method; type: functional; conditions: Fusarium solani, 46492, 48 h; outline: as §4
Candida albicans [18] = test: Antifungal activity against Candida albicans ATCC11651 after 24 hrs by two fold serial dilution method; type: functional; conditions: ATCC11651, 24 h; outline: as §1
Candida albicans [19] = test: Antifungal activity against Candida albicans DF1976R after 24 hrs by two fold serial dilution method; type: functional; outline: as §1
Aspergillus flavus [20] = test: Antifungal activity against Aspergillus flavus TCC 204304 after 48 hrs by two fold serial dilution method; type: functional; conditions: TCC 204304, 48 h; outline: as §4
Lipid bilayer [21] = test: Induction of membrane permiablization in calcein loaded DOPC/DOPE/PI large unilamellar vesicles assessed as calcein leakage at 1:4 compound to lipid ratio after 1 to 2 hrs by fluorescence assay relative to control; outline: as §6
Aspergillus flavus [22] = test: Antifungal activity against Aspergillus flavus TCC MYA3631 after 48 hrs by two fold serial dilution method; type: functional; conditions: TCC MYA3631, 48 h; outline: as §4
Candida albicans [23] = test: Antifungal activity against Candida albicans ATCC24433 after 24 hrs by two fold serial dilution method; type: functional; conditions: ATCC24433, 24 h; outline: as §1
Candida albicans [24] = test: Potency index, ratio of natamycin concentration to compound concentration for antifungal activity against drug resistant Candida albicans DF2672R infected C57BL6 mouse; type: functional
Candida albicans [25] = test: Synergistic antifungal activity against drug resistant Candida albicans DF2672R after 24 hrs in presence of miconazole by checkerboard assay; type: functional; outline: as §2
Candida albicans [26] = test: Fungicidal activity against drug resistant Candida albicans DF2672R at 1 time MIC after 1 hr by time kill assay relative to control; type: functional
Outline: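 Cells at 10^5–10^6 CFU/mL exposed to 1×, 2×, 4× or 8× MIC at 35 °C. Samples taken at 0.5, 1, 2, 4, 8 and 24 h, serially diluted in PBS and plated on SDA. CFU counted after 24 h at 35 °C; biological replicates.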

Aspergillus fumigatus [27] = test: Antifungal activity against Aspergillus fumigatus TCC MYA3626 after 48 hrs by two fold serial dilution method; type: functional; conditions: TCC MYA3626, 48 h; outline: as §4
Fusarium solani [28] = test: Antifungal activity against Fusarium solani 62877 after 48 hrs by two fold serial dilution method; type: functional; conditions: Fusarium solani, 62877, 48 h; outline: as §4
Pseudomonas aeruginosa = test: Antibacterial activity against Pseudomonas aeruginosa DM23155 by two fold serial dilution method; type: functional; outline: as §5
Fusarium solani [29] = test: Antifungal activity against Fusarium solani 52628 after 48 hrs by two fold serial dilution method; type: functional; conditions: Fusarium solani, 52628, 48 h; outline: as §4
Staphylococcus aureus [30] = test: Antibacterial activity against methicillin resistant Staphylococcus aureus DM9808R by two fold serial dilution method; type: functional; outline: as §3

COc1c(OCC(O)CNC(=N)N)cc2oc3cc(OCC(O)CNC(=N)N)c(CC=C(C)C)c(O)c3c(=O)c2c1CC=C(C)C (stereo not drawn)
MIC (Candida albicans [1]): 0.78 µg/mL (≈ 1.22 µM)
fractional inhibitory concentration index (FICI) (Candida albicans [2]): 1.28
fractional inhibitory concentration index (FICI) (Candida albicans [3]): 1.28
MIC (Staphylococcus aureus [4]): 1.56 to 3.13 µg/mL (≈ 2.43 to 4.88 µM)
MIC (Candida albicans [5]): 0.78 µg/mL (≈ 1.22 µM)
MIC (Fusarium oxysporum [6]): 1.56 µg/mL (≈ 2.43 µM)
MIC (Fusarium oxysporum [7]): 3.13 µg/mL (≈ 4.88 µM)
Selectivity Index [8]: 61
MIC (Fusarium solani [9]): 3.13 µg/mL (≈ 4.88 µM)
MIC (Klebsiella pneumoniae): 25 to 50 µg/mL (≈ 39 to 78 µM)
viability at 4 h, 100 µM [10]: 44.4%
MIC (Aspergillus fumigatus [11]): 6.25 µg/mL (≈ 9.75 µM)
fractional inhibitory concentration index (FICI) (Candida albicans [12]): 1.08
pKa [13]: 12.5
Selectivity Index [14]: 41 - 82
Activity (Lipid bilayer [15]): 43.8%
fractional inhibitory concentration index (FICI) (Candida albicans [16]): 1.06
MIC (Bacillus cereus): 1.56 to 3.13 µg/mL (≈ 2.43 to 4.88 µM)
MIC (Fusarium solani [17]): 3.13 µg/mL (≈ 4.88 µM)
MIC (Candida albicans [18]): 0.78 µg/mL (≈ 1.22 µM)
MIC (Candida albicans [19]): 0.78 µg/mL (≈ 1.22 µM)
MIC (Aspergillus flavus [20]): 6.25 µg/mL (≈ 9.75 µM)
Activity (Lipid bilayer [21]): 75.6%
MIC (Aspergillus flavus [22]): 6.25 µg/mL (≈ 9.75 µM)
MIC (Candida albicans [23]): 0.78 µg/mL (≈ 1.22 µM)
Ratio (Candida albicans [24]): 25
fractional inhibitory concentration index (FICI) (Candida albicans [25]): 0.88
Activity (Candida albicans [26]): 91%
MIC (Aspergillus fumigatus [27]): 6.25 µg/mL (≈ 9.75 µM)
MIC (Fusarium solani [28]): 3.13 µg/mL (≈ 4.88 µM)
MIC (Pseudomonas aeruginosa): 25 to 50 µg/mL (≈ 39 to 78 µM)
MIC (Fusarium solani [29]): 3.13 µg/mL (≈ 4.88 µM)
MIC (Staphylococcus aureus [30]): 1.56 to 3.13 µg/mL (≈ 2.43 to 4.88 µM)
